This is an account of results in paper PMC8896403 (Cancer chemotherapy and pharmacology, 2021).

Where “and” joins values, the source holds several entries; their conditions need not be identical. Identical values can stand only once. Like-named read-outs stand apart in the source and are kept apart here.

What is called Cmax is the maximum level reached in the sampled fluid or tissue. One may read the Vd as a proportionality between amount in the body and measured concentration, not a real space. For orientation: Kp means tissue or fluid exposure divided by exposure in the circulation. A word on the clearance: it is a measure of how efficiently the substance is removed, as volume per time. Broadly, the AUC is the area under the concentration-time curve, a measure of exposure. As usually defined, the IC50 is the point on the concentration scale where inhibition reaches its midpoint.

For data set [1] the following is noted: cited from earlier work.
Data set [2] in a line: Plasma and brain pharmacokinetics of panobinostat in CD-1 female mice. Format: in vivo. In short, it runs like this: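 Single tail-vein dose of 15 mg/kg (3 mg/mL in PBS with 20% DMSO and 20% PEG-400) given to 12 mice, with 3 killed at each of 1, 2, 4 and 7 h. Heparinized plasma and brains frozen at −80 °C. LC–MS with internal standard, using 9-point 1–500 ng/mL calibration fitted by 1/x2 regression. Cmax taken as highest observed concentration, AUC1–7 by trapezoidal rule, and clearance from a […] model.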

Data set [3] is described as follows: Protein binding in murine plasma. Conditions: murine plasma compartment. Format: in vitro ADME.
On the set-up of data set [4]: species or system human.
Data set [5] can be described thus: Clearance predicted for the mouse by body surface area scaling. Conditions: body surface area scaling from dog and rat.
The conditions of data set [6]: murine plasma; cited from earlier work.
The conditions of data set [7]: human plasma; cited from earlier work.
The test system of another data set is P-gp. To be noted: cited from earlier work.
For data set [8] the following is noted: cited from earlier work. This is another data set of the same source.
The subject of another data set is human DIPG cell lines. Conditions: cited from earlier work.
In a further data set the test system is DIPG cultures. To be noted: cited from earlier work.
For data set [9] the following is noted: cited from earlier work. The source holds these as a separate data set.
The conditions of data set [10]: dog; cited from earlier work.
The conditions of data set [11]: rat; cited from earlier work.
The conditions of data set [12]: cited from earlier work. This is another data set of the same source.
The conditions of data set [13]: IP and IV administration; cited from earlier work.
The test system of a further data set is refractory solid tumors. Conditions: 9 pediatric patients; cited from earlier work.
For another data set, the system named is high-grade gliomas. To be noted: in combination with bevacizumab, twelve patients; cited from earlier work.
Where [14] appears, read: female, CD-1, mouse, brain, intravenous, 15 mg/kg.
The mark [15] stands for this setting: female, CD-1, mouse, brain, iv, 15 mg/kg.
Setting [16] is: female, CD-1, mouse, brain/plasma, iv, 15 mg/kg.
[17] abbreviates: female, CD-1, mouse, plasma, intravenous, 15 mg/kg.
Where [18] appears, read: female, CD-1, mouse, plasma, iv, 15 mg/kg.
[19] abbreviates: intraperitoneal injection, single time-point 4 h.

For the compound `Cc1nc(Nc2ncc(C(=O)Nc3c(C)cccc3Cl)s2)cc(N2CCN(CCO)CC2)n1` [dasatinib], the “concentrations in the brain after inhibition of P-gp with everolimus” value in data set [1] is recorded as “increased concentrations”.

On to `Cc1[nH]c2ccccc2c1CCNCc1ccc(/C=C/C(=O)NO)cc1` [panobinostat, 2-hydroxypropanoic acid, compound with 2-(E)-Nhydroxy-3-[4-[[[2-(2-methyl-1H-indol-3-yl)ethyl]amino]methyl]phenyl]-2-propenamide], for which the “AUC1–7 for brain” value in [2] (15 mg/kg IV, mice, trapezoidal rule, 1 h to 7 h) is 250 ng·h/g. Besides, in data set [2] (setting [14]), the concentration at 1 h was 60.5 ng/g and 63.2 ng/mL and 181 nM; the concentration at 2 h came to 42.9 ± 5.4 ng/g; the concentration at 4 h amounted to 33.2 ± 6.1 ng/g; the concentration at 7 h was 28.1 ng/g and 29.4 ng/mL and 84.1 nM. In data set [2] (setting [15]), this compound displayed a Cmax of 72.4 ng/g and a Vd of 49.8 L/kg. Moreover, in data set [2] (setting [16]), the Kp was 2.63, the Kp at 1 h was found to be 2.22, the concentration ratio (Kp) at 2 h came to 5.67 and the partition ratio (Kp) at 4 h amounted to 22.4. In addition, the Kp at 7 h in data set [2] (setting [16]) is 12.1. In [2] (setting [17]), the volume of distribution (Vd) is 53.8 L/kg, the clearance was 967 mL/min/kg, the concentration at 1 h came to 27.3 ± 2.5 ng/mL and the concentration at 2 h was 7.56 ± 1.8 ng/mL. In data set [2] (setting [17]), the concentration at 4 h turned out to be 1.48 ± 0.56 ng/mL and the concentration at 7 h was found to be 2.33 ± 1.18 ng/mL. In addition, in data set [2] (setting [18]), the AUC was 95 ng·h/mL, the peak concentration (Cmax) came out at 132 ng/mL, the distribution volume (Vd) was determined as 140 L/kg and the clearance is 1360 mL/min/kg. The “drug unbound in plasma” value in data set [3] is 40%. Also, the “expected human brain nanomolar concentration” value in data set [4] (corresponding to 45.95 ng/g) was “approximately 142.2 nM”. Besides, the “expected human brain concentration” value in data set [4] (pediatric Cmax 20.7 ng/mL x brain to plasma ratio 2.22) is “approximately 45.95 ng/g”. The “clearance predicted in the mouse” value in data set [5] was 55.1 L/kg/h. The protein binding result in [6] was “approximately 60%”. Also, in data set [7], the protein binding was 75–90%. Further, the P-gp substrate status result with P-gp was “substrate of P-gp”. Further, in data set [8], the BCS class result is recorded as “Class II”, the “permeability (BCS)” value is “high permeability” and the “solubility (BCS)” value is recorded as “low solubility”. The half-inhibitory concentration (IC50) in the data set on human DIPG cell lines (prior DIPG models) is 28.3 nM. Besides, in the data set on human DIPG cell lines (range in human DIPG cell lines), the IC50 is 12.1 to 28.3 nM. Also, the “DIPG cultures demonstrating sensitivity” value with DIPG cultures is reported as 12 of the 16. In data set [9], the “brainstem concentration relative to cerebral cortex (times)” value is “more than 7”. Also, in data set [9] (setting [19]), the “concentration in brainstem tumor tissue” value is recorded as 550 ± 51 nM and the “concentration in cerebral cortex” value is on record as 70 ± 10 nM. Further, the volume of distribution in [10] is 42 L/kg. Besides, in data set [11], the volume of distribution is reported as 40.2 L/kg. Further, the “brain penetration in clinical reports” value in [12] is listed as “minimal to no brain penetration”. In data set [12] (prior studies), the “concentrations in the CSF” value is “negligible concentrations”. Also, in data set [13], the “concentrations in xenograft, intestine, bladder, and heart tissue versus plasma” value is reported as “higher concentrations”. In addition, in the data set with refractory solid tumors, the objective response entry is given as “No patient had an objective response”, the “patients with stable disease” value was 3 patients and the tolerability entry is “acceptable tolerability”. Moreover, in the data set on high-grade gliomas, the “median progression free survival (PFS)” value is 4.3 months, the “patients achieving a partial response” value is given as “Three” and the “patients with stable disease” value was 6 patients.

As to `COc1cc2c(Nc3ccc(Br)cc3F)ncnc2cc1OCC1CCN(C)CC1` [vandetanib], the “concentrations in the brain after inhibition of P-gp with everolimus” value in data set [1] is “increased concentrations”.
